Apaf-1 inh: human Apaf-1 inhibition; reconstituted apoptosome caspase-3 activity, DEVD-Rh110 fluorescence; inhibition, % at 20 µM; 330,000 compounds, 0.71% hits; AID 489030; active = inhibition of at least 40% at 20 µM;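 also: plate controls were DMSO wells for no effect and DEVD-CHO caspase inhibitor wells for full effect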
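detection = Rh110 fluorescence intensity | test system = biochemical Apaf-1 apoptosome reconstitution | also added = cytochrome c and DEVD-Rh110 substrate | schedule = 30 min plus 50 min, RT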
MEKK2 mut-MEK5: signal of MEK5 binding to mutant human MEKK2 PB1 domain | bead flow cytometry, Alexa488-MEK5 binding to MEKK2 mutant | percent response, % at 10 µM | 290,000 compounds, 0.35% hits | AID 1530; in the data active = percent response above about 24%, passing the limit was not always enough
MEKK2wt PB1 HTS: raises or lowers MEK5 binding to wildtype human MEKK2 PB1 domain; bead flow cytometry, Alexa488-MEK5 binding to MEKK2 WT; actives lie on both sides; 290,000 compounds, 1.1% hits; binding response (% of control), % at 10 µM; in the data active = binding response below about 67% or above about 130%
UBC13 polyUb: inhibitors of human UBC13 polyubiquitin chain formation; 330,000 compounds, 0.47% hits; inhibition, % at 20 µM; AID 485273; TR-FRET; P61088; in the data active = inhibition above about 45%, passing the limit was not always enough
MEKK3 PB1 HTS: modulators (inhibitors or enhancers) of MEK5 binding to human MEKK3 PB1 domain | binding response (% of control), % at 10 µM | 290,000 compounds, 1.4% hits | bead-based flow cytometry, Alexa488-MEK5 binding to MEKK3; actives lie on both sides; 0 = blocked by unlabeled MEK5, 100 = vehicle;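 active = binding response more than 3 SD above or below the average of its plate-row segment, actives on both sides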;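 also: Alexa488 bead fluorescence after subtracting the streptavidin-only scavenger bead signal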
MEKK2wt confirm: raises or lowers MEK5 binding to wildtype human MEKK2, retest. bead flow cytometry, Alexa488-MEK5 binding to MEKK2 WT; actives lie on both sides. 5,900 compounds, 2.4% hits. binding response (% of control), % at 10 µM. shares compounds with MEKK3 PB1 HTS; in the data active = binding response below about 16% or above about 210%; inactive = in between
MEKK2mut-MEK5: signal of MEK5 binding to mutant human MEKK2, retest; shares compounds with MEKK3 PB1 HTS; bead flow cytometry, Alexa488-MEK5 binding to MEKK2 mutant; percent response, % at 10 µM; 5,900 compounds, 2% hits; AID 1893; in the data active = percent response mostly above about 71%, no sharp cut-off; inactive = mostly below about 38%;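 also: higher means compound restores mutant binding toward wildtype level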
MEKK3 confirm: confirmation of inhibitors of MEK5 binding to human MEKK3 | shares compounds with MEKK3 PB1 HTS | bead flow cytometry, Alexa488-MEK5 binding to MEKK3; hits give low values | AID 1894 | binding response (% of control), % at 10 µM | 5,900 compounds, 1.8% hits;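 active = binding response below 72% of control, or above a set upper limit, though filed actives all read lower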;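 also: 100% = DMSO only wells and 0% = binding blocked by excess unlabeled MEK5; lower values mean stronger disruption of MEK5 binding to MEKK3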
Numbers without * were called inactive; / = no result given; + = active, no number; [ ] = dose if it differs, or a comment. Rows were chosen to be rich in hits. Some 2.9% of all compounds tested hit in one or more screens of this group.

SMILES	Apaf-1 inh	MEKK2 mut-MEK5	MEKK2wt PB1 HTS	UBC13 polyUb	MEKK3 PB1 HTS	MEKK2wt confirm	MEKK2mut-MEK5	MEKK3 confirm
CCN(CC)CCNCc1cc(Cl)ccc1OCc1ccccc1F	-1.3	15.0	143.0	18.9	98.0	/	/	/
CC1CCN(CCCNC(=O)c2n[nH]c(=O)c3ccccc23)CC1	11.3	1.0	99.0	2.5	96.0	/	/	/
Cc1ccccc1C(=O)NC1CCN(CC(=O)Nc2ccc3c(c2)OCCO3)CC1	-10.8	-14.0	89.0	0.6	88.0	/	/	/
O=C(Oc1ccc(/C=N/NC(=O)c2ccccc2F)cc1)c1ccccc1	9.0	2.0	104.0	-5.0	103.0	/	/	/
CCOc1ccc(-n2c(N)c(-c3nc4ccccc4[nH]3)sc2=S)cc1	8.9	5.0	108.0	-17.3	106.0	/	/	/
Cc1cccc2cc(/C=N/Nc3ccc(C(=O)O)cc3)c(Cl)nc12	-1.6	-37.0	67.0	2.1	66.0*[inhibitor]	74.0	-13.0	79.0
CCOc1ccccc1N1CCN(S(=O)(=O)c2ccc(Cl)s2)CC1	13.8	2.0	92.0	-11.0	98.0	/	/	/
Cc1ccc(NC(=O)C2(c3cccs3)CCOCC2)cc1C	0.2	-1.0	96.0	4.4	69.0*[inhibitor]	97.0	-2.0	98.0
Cc1ccc(C)n1-c1nnc(N2CCC(C(=O)NCCCN3CC(C)CC(C)C3)CC2)s1 (centres undefined)	-402.0	0.0	102.0	1.5	101.0	/	/	/
Cn1nnnc1SCC(=O)Nc1ccccc1Br	1.0	10.0	116.0	-13.3	103.0	/	/	/
Cc1nn(CC(=O)OCCOc2ccc(Br)cc2)c(C)c1[N+](=O)[O-]	9.3	-4.0	66.0	-1.7	50.0*[inhibitor]	101.0	1.0	99.0
Cc1ccc2c(c1)C(=NC1CCCCC1)c1cc3ccccc3nc1-2	/	1.0	101.0	/	67.0*[inhibitor]	107.0	7.0	105.0
CCOC(=O)Cc1csc(NC(=O)COc2ccc(N(C)S(=O)(=O)c3ccc(C)cc3)cc2)n1	15.0	9.0	116.0	8.3	128.0*	104.0	3.0	107.0
COc1ccc(-c2cc(C(=O)OCC(=O)c3ccc(C)c([N+](=O)[O-])c3)c3ccccc3n2)cc1	-12.1	0.0	103.0	4.1	130.0*	94.0	-3.0	97.0
COC(=O)C1=C(NC(=O)c2ccccc2C)CCS1	6.4	-15.0	54.0	9.4	46.0*[inhibitor]	89.0	-30.0	92.0
CC1(C)CN=C(N(Cc2ccccc2)C(=O)Nc2ccccc2)S1	-2.9	2.0	111.0	-11.1	108.0	/	/	/
O=C(NNC(=O)C1CC(c2cccnc2)=NO1)Nc1ccccc1F (centres undefined)	-5.0	95.0*	31.0*	-5.7	105.0	98.0	-1.0	97.0
O=c1[nH]c(Nc2ccc3c(c2)OCCO3)nnc1Cc1ccc(Cl)cc1	22.9	3.0	106.0	-3.1	129.0*	94.0	-8.0	97.0
O=C(Nc1cccc(Cl)c1)N1CCN(C/C=C/c2ccccc2)CC1	-1.3	16.0	139.0*	11.3	107.0	113.0	8.0	101.0
NC(=O)c1nsc(C(=O)N(c2ccccc2)C(C(=O)NCC2CCCO2)c2ccc(F)cc2)c1N (centres undefined)	7.4	5.0	102.0	21.8	102.0	/	/	/
Cc1ccc(C(=O)CC(C(=O)O)n2cnc([N+](=O)[O-])n2)cc1 (centres undefined)	9.6	-14.0	55.0	-8.5	49.0*[inhibitor]	106.0	2.0	104.0
Cc1cccc(OCCNC(=O)CCNS(=O)(=O)c2ccc3ccccc3c2)c1	15.8	/	/	-0.5	/	/	/	/
O=C(Nc1cccc(NS(=O)(=O)c2ccc(S(=O)(=O)NC3CC3)cc2)c1)c1ccccn1	5.6	5.0	114.0	-5.4	124.0*	101.0	1.0	108.0
CC(=O)c1c(C)[nH]c(C(=O)Nc2ccc(Cl)c(S(=O)(=O)N3CCOCC3)c2)c1C	11.0	12.0	99.0	3.5	103.0	/	/	/
COc1cc(C(=O)OCC2CC(c3ccccc3)=NO2)cc(OC)c1OC (centres undefined)	8.7	280.0*	93.0	-16.3	101.0	100.0	0.0	104.0
SMILES	Apaf-1 inh	MEKK2 mut-MEK5	MEKK2wt PB1 HTS	UBC13 polyUb	MEKK3 PB1 HTS	MEKK2wt confirm	MEKK2mut-MEK5	MEKK3 confirm
O=C(CCCn1c(=O)[nH]c2ccsc2c1=O)Nc1ccc(F)cc1	-18.1	1.0	68.0	8.4	54.0*[inhibitor]	97.0	3.0	98.0
COC(=O)c1c(NC(=O)CN2CCN(C(=O)c3ccco3)CC2)c2c(C)cccc2n1C	-18.4	18.0	120.0	-1.8	122.0*	95.0	-3.0	101.0
Cn1cc(S(=O)(=O)c2ccccc2)n(C)c1=O	-6.0	3.0	104.0	3.8	98.0	/	/	/
COCCn1c(SCc2ccc(F)cc2)nc2ccccc2c1=O	14.6	6.0	101.0	11.2	102.0	/	/	/
COC(=O)CSc1nnc(COc2cccc3ccccc23)o1	5.2	28.0*	117.0	5.1	116.0	105.0	4.0	108.0
Cc1cc(CN(C)C(=O)c2ccc(OC3CCN(CCc4ccccc4)CC3)cc2)on1	-7.4	10.0	113.0	8.8	102.0	/	/	/
CCOC(=O)c1cc2cc([N+](=O)[O-])ccc2oc1=O	5.6	-28.0	76.0	-22.2	75.0*[inhibitor]	102.0	7.0	100.0
O=C(NCc1csc2ccccc12)Nc1cc(Cl)cc(Cl)c1	1.1	29.0	138.0*	-0.6	123.0	106.0	-4.0	98.0
CC1CC2=C(C(=O)O1)C(c1ccccc1)Nc1ccccc1N2 (centres undefined)	-8.9	-1.0	98.0	-3.9	79.0	/	/	/
CCOC(=O)c1c(CSC(=N)N)n(-c2ccc(C)cc2)c2cc(Br)c(OC(C)=O)cc12	45.8*	70.0*	232.0*	56.2*	102.0	212.0*	55.0	108.0
CC(=O)Nc1ccc(OCC(=O)N2CCC(Cc3ccccc3)CC2)cc1	-13.5	8.0	99.0	21.4	101.0	/	/	/
O=C(NCCCN1CCCC1=O)C1CCCO1 (centres undefined)	-14.7	-1.0	100.0	8.3	99.0	/	/	/
CCCCCCCOC(=O)C[N+](C)(C)CCOC1CC2CCC1(C)C2(C)C (centres undefined)	/	38.0	163.0*	/	100.0	186.0	49.0	111.0
CCc1nc2ccc(C(=O)NCCCN3CCN(c4ccccc4F)CC3)cc2nc1CC	10.2	19.0	137.0*	4.7	107.0	145.0	31.0	104.0
COc1ccc(/C=C(/NC(=O)c2ccccc2)C(=O)N/N=C/c2ccncc2)cc1	2.2	-15.0	2.0*[inhibitor]	-13.5	2.0*[inhibitor]	102.0	3.0	102.0
Cc1ccc(S(=O)(=O)N(C)c2ccc(OC(=O)c3cccs3)cc2)cc1C	8.6	/	/	3.7	/	/	/	/
